Active and inactive are the calls of the source.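 The calls were made as follows, unless noted: active = NADPH fluorescence slope more negative than the mean of all samples by about 3 SD, 99.7% confidence; inactive = the rest.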
Legend:
[1] = inhibitors of TNFa-induced NFkB p65 translocation, primary screen, imaging, HUVEC, MLSMR starter and 10KST1 sets (AID 438;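 active = inhibition above 20% together with a positive visual image hit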;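 also: compound added about 3h40 before a 20 min TNFalpha stimulation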;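 as to inhibition: signal is the nuclear over cytoplasmic p65 intensity ratio per well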); conditions: HUVEC TNFa-induced p65 nuclear translocation; cell count: measured here: nuclei count (cytotoxicity indicator), at 2.08 µM; inhibition: at 2 µM, stronger effect = higher value, 0% TNFa-plus-vehicle, 100% no-TNFa wells
[2] = endothelial E-selectin expression blockers – imaging, HUVEC, immunofluorescence, MLSMR starter and 10KST1 sets, primary screen (AID 487;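 active = visually confirmed hit in the image check and inhibition above 20%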;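 as to inhibition: signal is fraction of cell area covered by stained E-selectin grains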;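 as to nuclei count: 100% = median nuclei count of all wells on the same plate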); conditions: HUVEC TNFalpha-induced E-selectin immunofluorescence imaging, at 2 µM; inhibition: stronger effect = higher value; nuclei count: measured here: cell number, toxicity
[3] = Primary imaging screen for DUSP6 inhibitors that restore phospho-Erk in transfected HeLa cells, chemical complementation (AID 609;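 active = compounds giving at least 50% inhibition in the cell-based MKP-3 phosphatase rescue imaging test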;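 as to inhibition: phospho-Erk level distribution per well compared with pooled transfected vehicle control wells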); conditions: HeLa MKP-3 transfected, phospho-Erk imaging KS statistic, at 10 µM, cells stimulated with TPA for 15 min
[4] = target: Dual specificity protein phosphatase 6 (Homo sapiens) (UniProt Q16828); assay: as above; conditions: HeLa MKP-3 transfected, phospho-Erk imaging KS statistic; at 10 µM; stronger effect = higher value; cells stimulated with TPA for 15 min
Dual specificity protein phosphatase 6 (Homo sapiens), sequence (Q16828 whole entry, looked up): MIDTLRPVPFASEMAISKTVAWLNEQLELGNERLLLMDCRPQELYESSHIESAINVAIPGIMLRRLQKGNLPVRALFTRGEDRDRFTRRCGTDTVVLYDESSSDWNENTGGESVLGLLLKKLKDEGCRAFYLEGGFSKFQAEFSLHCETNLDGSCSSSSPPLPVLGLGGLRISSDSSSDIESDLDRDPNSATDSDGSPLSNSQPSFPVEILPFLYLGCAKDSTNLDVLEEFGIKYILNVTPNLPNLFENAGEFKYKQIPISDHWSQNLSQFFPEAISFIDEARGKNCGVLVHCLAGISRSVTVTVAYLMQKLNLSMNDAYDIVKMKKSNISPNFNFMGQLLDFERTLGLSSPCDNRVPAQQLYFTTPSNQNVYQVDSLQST

[5] = target: Voltage-gated potassium channel subunit beta-2 (Rattus norvegicus) (UniProt P62483); assay: inhibitors of rat Kvbeta2 reductase activity – biochemical, NADPH fluorescence, primary screen (AID 622;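 active = fluorescence slope higher than the sample average by over 3 SD, cut at about -0.22 in these data, passing the limit was not always enough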;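 also: slope of raw intensity against log time taken from 70 to 1610 s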); conditions: recombinant KvBeta, 4-cyanobenzaldehyde reduction, at 10 µM, stronger effect = higher value
Voltage-gated potassium channel subunit beta-2 (Rattus norvegicus), sequence (P62483 whole entry, looked up): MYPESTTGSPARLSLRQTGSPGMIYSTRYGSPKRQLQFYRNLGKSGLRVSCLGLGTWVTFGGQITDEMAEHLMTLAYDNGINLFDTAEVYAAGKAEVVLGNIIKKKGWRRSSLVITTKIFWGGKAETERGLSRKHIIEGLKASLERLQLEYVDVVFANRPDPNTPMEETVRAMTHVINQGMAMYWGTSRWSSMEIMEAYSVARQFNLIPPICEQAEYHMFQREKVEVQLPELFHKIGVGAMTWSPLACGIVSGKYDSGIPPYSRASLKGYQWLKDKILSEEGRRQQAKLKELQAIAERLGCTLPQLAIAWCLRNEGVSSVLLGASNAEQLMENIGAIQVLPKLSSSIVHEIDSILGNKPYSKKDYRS

[6] = target: Voltage-gated potassium channel subunit beta-2 (Rattus norvegicus) (UniProt P62483); assay: enhancers of rat Kvbeta2 NADPH turnover – biochemical, NADPH fluorescence, primary screen (AID 623); conditions: Recombinant KvBeta, NADPH fluorescence decrease slope, 10 min; at 10 µM; stronger effect = lower value;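 also: fluorescence intensity change per second fitted from 20 to 320 s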
[7] = target: Muscarinic acetylcholine receptor M4 (Homo sapiens) (UniProt P08173); assay: M4-linked GIRK flux change, two-sided – cell-based, HEK293 M4/GIRK, thallium flux, BTC-AM, M4 allosteric agonist project, primary screen (AID 625;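 active = fluorescence slope after compound addition differing from the mean of all tested samples at 99.7% confidence, mostly higher but some lower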;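 also: thallium influx through GIRK channels coupled to M4 in HEK293 cells with BTC-AM dye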); conditions: at 10 µM, actives lie on both sides
Muscarinic acetylcholine receptor M4 (Homo sapiens), sequence (P08173 whole entry, looked up): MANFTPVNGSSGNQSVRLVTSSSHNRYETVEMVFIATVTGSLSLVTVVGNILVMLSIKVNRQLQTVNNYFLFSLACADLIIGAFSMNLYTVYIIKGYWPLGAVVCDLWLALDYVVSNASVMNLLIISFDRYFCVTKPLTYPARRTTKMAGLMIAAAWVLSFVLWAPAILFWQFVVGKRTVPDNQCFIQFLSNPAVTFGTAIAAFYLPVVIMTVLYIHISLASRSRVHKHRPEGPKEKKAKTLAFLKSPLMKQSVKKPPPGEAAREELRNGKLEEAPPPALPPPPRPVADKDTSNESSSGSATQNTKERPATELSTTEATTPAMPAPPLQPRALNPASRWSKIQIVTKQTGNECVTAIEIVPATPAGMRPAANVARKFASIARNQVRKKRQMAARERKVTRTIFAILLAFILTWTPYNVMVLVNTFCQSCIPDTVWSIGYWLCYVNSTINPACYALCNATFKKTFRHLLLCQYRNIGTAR
How it was run: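 Material – HEK293 cells with M4 receptor and GIRK channels · Buffer or medium – pH 7.3 thallium assay buffer · Doses – one dose, 10 µM final · Timing – cells overnight at 37 °C, BTC-AM loading 1 h, reads 2 min total · Measured by – kinetic fluorescence with BTC-AM dye · Controls – carbachol and DMSO controls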

[8] = inhibitors of larval lipid processing in zebrafish, primary screen, whole organism, PED6 fluorescence, gall bladder and intestine (AID 686;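 active = a full or partial loss of lipid-probe fluorescence in the fish gall bladder, intestine or both, judged by eye; inactive = no fluorescence loss, or compound toxic to the fish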;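 also: larvae 5 to 7 days old with five fish per well; signal comes from phospholipase A2 cleavage of quenched PED6 carried via bile; overnight exposure to compound and PED6 before scoring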); conditions: Zebrafish larvae PED6 lipid processing, fluorescence scoring; screened at 20 µM (by protocol)
How it was run: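 system = live zebrafish larvae aged 5-7 days, whole organism | probe or stimulus = ingested quenched lipid PED6 at 100 nM | doses = 20 µM single dose | timing = overnight exposure | detection = fluorescence microscopy with visual scoring of gall bladder and intestine | read-out = visual per-well fluorescence inhibition score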

[9] = loss of swimming-algae plug formation – whole organism, Chlamydomonas reinhardtii, WT vs cilia-less mutant, absorbance, 96-well, primary screen (AID 463189;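 active = inhibition at or above 50% relative to wild type and mutant plate controls; inactive = inhibition below 50%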;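 also: 0% = wild type cc124 cells in DMSO and 100% = ciliumless bld1 mutant cells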); conditions: Chlamydomonas reinhardtii gravitaxis, OD600 absorbance, 2 days; at 10 µM; stronger effect = higher value
[10] = measured here: cell density z-score
[11] = measured here: nuclear c-Myc green intensity z-score
[12] = measured here: nuclear pErk red intensity z-score, stronger effect = higher value

Row | Compound | cell count [1] | inhibition [1] | inhibition [2] | nuclei count [2] [%] | z-score [3, 10] | z-score [3, 11] | z-score [3, 12] | inhibition [4] | fluorescence slope [5] | NADPH fluorescence slope [6] | fluorescence slope [7] | outcome [8] | inhibition [9]
1 | N#Cc1nc(-c2cccs2)oc1NCc1ccc2c(c1)OCO2 | 624 | -4.4% (inactive) | -132% (inactive) | 157 | -0.376 | -0.933 | 0.595 | 7.83% (inactive) | -0.404 (inactive) | -1.3e-05 (inactive) | 0.00406 (inactive) | inactive | 30.7% (inactive)
2 | O=c1c2c3c(sc2n2cnnc2n1C1CCCCC1)CCC3 | 363 | -3.6% (inactive) | -2% (inactive) | 172 | -0.995 | -0.714 | 0.683 | -2.59% (inactive) | -0.434 (inactive) | -0.000131 (inactive) | 0.00453 (inactive) | inactive | 33.2% (inactive)
3 | N#Cc1ccc(-c2ccc(OCC(O)Cn3nnc4ccccc43)cc2)cc1 (stereo not drawn) | 528 | -15.6% (inactive) | -19.3% (inactive) | 116 | -2.55 | 0.882 | 0.638 | 5.42% (inactive) | -0.422 (inactive) | -6e-06 (inactive) | 0.00426 (inactive) | inactive | 52.4% (active)
4 | C=C(C)CN(CC)CCC(=O)Nc1ccc(OC)cc1OC | 486 | -7.5% (inactive) | -273% (inactive) | 172 | -0.562 | 0.149 | 0.762 | -7.28% (inactive) | -0.424 (inactive) | -3.9e-05 (inactive) | 0.0048 (inactive) | inactive | 11.3% (inactive)
5 | N#Cc1c(N2CCOCC2)nc(-c2ccco2)c2c1CCCC2 | 536 | -3% (inactive) | -19.5% (inactive) | 96.6 | 0.112 | 0.592 | -1.17 | -2.09% (inactive) | -0.412 (inactive) | -2e-05 (inactive) | 0.00398 (inactive) | inactive | 18.9% (inactive)
6 | CCOC(=O)CSc1nc(-c2ccc3c(c2)OCO3)ccc1C#N | 676 | 4.9% (inactive) | 5.4% (inactive) | 120 | -0.127 | -1.03 | 0.898 | -2.91% (inactive) | -0.199 (inactive) | -8.6e-07 (inactive) | 0.00583 (inactive) | inactive | -3.42% (inactive)
7 | Cc1nnc(SCC(=O)N2CCOCC2)c2ccccc12 | 489 | 7.8% (inactive) | -38.5% (inactive) | 135 | 0.531 | 1.47 | 0.934 | 1.63% (inactive) | -0.534 (inactive) | -0.000118 (inactive) | 0.00485 (inactive) | inactive | -5.11% (inactive)
8 | N#Cc1nc(COc2ccccc2)oc1N1CCCC1 | 463 | -4.6% (inactive) | -281% (inactive) | 164 | -0.447 | 1.68 | 0.969 | 4.37% (inactive) | -0.42 (inactive) | -4.6e-05 (inactive) | 0.00421 (inactive) | inactive | -0.28% (inactive)
9 | CC(C)COC(=O)CCNc1n[nH]c(=O)[nH]c1=O | 622 | -4.8% (inactive) | -26.4% (inactive) | 174 | 0.623 | -0.835 | -0.389 | -11.5% (inactive) | -0.505 (inactive) | -4.2e-05 (inactive) | 0.00627 (inactive) | inactive | -4.85% (inactive)
10 | CCC(=O)Nc1ccc(-c2nnc(-c3ccccc3)o2)cc1 | 647 | 1.6% (inactive) | 18.6% (inactive) | 89.6 | 1.36 | -0.514 | 1.06 | 1.63% (inactive) | -0.444 (inactive) | -8.1e-05 (inactive) | 0.00653 (inactive) | inactive | 30.3% (inactive)
11 | CCC1SC2=NC(C)=C(C(=O)OCCOC)C(c3ccc(C(=O)OC)cc3)N2C1=O (stereo not drawn) | 441 | -11.9% (inactive) | -71.6% (inactive) | 154 | 0.414 | -0.811 | -0.806 | -2.29% (inactive) | -0.411 (inactive) | -4.9e-05 (inactive) | 0.0052 (inactive) | inactive | 6.13% (inactive)
12 | O=C(CC1SC2=NCCN2C1=O)Nc1ccccc1 (stereo not drawn) | 693 | -7.8% (inactive) | -79.2% (inactive) | 167 | -0.578 | 0.509 | 0.504 | 18.6% (inactive) | -0.42 (inactive) | -5.8e-05 (inactive) | 0.00447 (inactive) | inactive | -0.757% (inactive)
13 | Cn1c(NCCCO)nc2c1c(=O)n(Cc1ccccc1F)c(=O)n2C | 691 | -14.5% (inactive) | -160% (inactive) | 167 | -0.594 | -1.48 | 0.588 | 1.9e-07% (inactive) | -0.512 (inactive) | -3.1e-05 (inactive) | 0.00567 (inactive) | inactive | 7.04% (inactive)
14 | O=C(/C=N/O)NCCCN1CCOCC1 | 682 | -11.2% (inactive) | 3.2% (inactive) | 168 | -1.5 | -0.495 | 2.77 | -15.1% (inactive) | -0.477 (inactive) | -7.4e-05 (inactive) | 0.00666 (inactive) | inactive | 5.9% (inactive)
15 | COC(=O)c1ccc(CN(C(C)=O)c2ccccc2)o1 | 547 | 0.8% (inactive) | -113% (inactive) | 141 | 0.183 | -0.22 | -0.676 | 15.4% (inactive) | -0.471 (inactive) | -9.4e-05 (inactive) | 0.00509 (inactive) | inactive | 34.2% (inactive)
16 | Cn1c(N2CCN(c3ccccn3)CC2)nc2c1c(=O)n(Cc1ccccc1Cl)c(=O)n2C | 738 | 4.2% (inactive) | -56.1% (inactive) | 177 | -0.827 | -0.0696 | 1.36 | 13.9% (inactive) | -0.465 (inactive) | -0.000144 (inactive) | 0.00667 (inactive) | inactive | 5.36% (inactive)
17 | CC1(C)Cc2c(c(N3CCOCC3)nc3sc4c(NCc5ccco5)nnnc4c23)CS1 | 504 | -8.4% (inactive) | -6.5% (inactive) | 116 | 1.05 | -0.977 | 0.343 | 19.8% (inactive) | -0.419 (inactive) | -5e-06 (inactive) | 0.00933 (inactive) | inactive | 15.9% (inactive)
18 | Cc1ccc(-n2ncc3c(NCc4cccnc4)ncnc32)c(C)c1 | 623 | -10.1% (inactive) | 33.3% (inactive) | 103 | -0.852 | 0.459 | 0.734 | 1.42% (inactive) | -0.325 (inactive) | -4.3e-05 (inactive) | 0.00518 (inactive) | inactive | -12.1% (inactive)
19 | CCOC(=O)c1c(C)n(C)c2ccc(OC)c(NC(=O)CN3CCC4(CC3)OCCO4)c12 | 690 | -4.9% (inactive) | -157% (inactive) | 178 | 0.288 | 0.471 | 0.00411 | -10.1% (inactive) | -0.44 (inactive) | -4.5e-05 (inactive) | 0.00438 (inactive) | inactive | -0.554% (inactive)
20 | O=C(NCc1ccccn1)c1coc(=O)c(Br)c1 | 542 | -1% (inactive) | 22.6% (inactive) | 119 | -0.164 | 0.668 | -0.53 | 9.61% (inactive) | -0.481 (inactive) | -4e-05 (inactive) | 0.00581 (inactive) | inactive | 10.6% (inactive)
21 | Nc1nc2n(n1)C(c1cccs1)CC(c1ccc(Br)cc1)N2 (stereo not drawn) | 409 | -1% (inactive) | -13.7% (inactive) | 149 | -0.806 | 0.38 | 0.438 | 5.65% (inactive) | -0.443 (inactive) | -9.3e-05 (inactive) | 0.0057 (inactive) | inactive | 21.9% (inactive)
